Assay results: ChEMBL document CHEMBL1154031, “Glycolipid ester-type heterodimers from Ipomoea tyrianthina and their pharmacological activity” (Bioorg Med Chem Lett, 2009)
Converted amounts (≈) assume the structure as drawn. The source made the active and inactive calls. No cut-off for these calls is given here.

Legend:
Brain [1] = test: Increase in GABA release in mouse cortical brain slice at 20 ug/mL upto 180 seconds; assay type: functional, tissue-based
Procedure, shortened: (§1)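 Anterior cortex slices (250-300 um) cut by hand after decapitation, held at 4 °C in oxygenated modified Krebs-Ringer (pH 7.4) with amino-oxyacetic acid 10.0 uM, then 10 min in basal medium at 37 °C. Compound at a final 20.0 ug/mL; aliquots sampled at 0.5-3.0 min. GABA and glutamate measured by HPLC after O-phthaldialdehyde derivatization and expressed per mg slice protein. Untreated control; mean ± SEM, 3 independent experiments.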

Aorta [2] = test: Vasorelaxation activity in Wistar rat endothelium-intact thoracic aortic ring assessed as inhibition of noradrenaline-induced contraction; assay type: functional, tissue-based
Procedure, shortened: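 Thoracic aortic rings (3-5 mm) with endothelium intact, held at 3 g tension in Krebs solution at 37 °C, pH 7.4, gassed O2/CO2 19:1. Isometric tension recorded. Rings precontracted with noradrenaline 0.3 uM, then given cumulative concentrations. Relaxation taken from tone before and after addition. Vehicle and positive control run in parallel.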

Aorta [3] = test: Vasorelaxation activity in Wistar rat endothelium-removed thoracic aortic ring assessed as inhibition of noradrenaline-induced contraction; assay type: functional, tissue-based
Procedure, shortened: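 Endothelium removed from the rings, confirmed by absence of relaxation to carbachol 1 uM. Rings held at 3 g in oxygenated Krebs (37 °C, pH 7.4) and precontracted with noradrenaline 0.3 uM. Cumulative concentration-response curves recorded isometrically. Relaxation calculated by comparing tone before and after compound addition.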

Brain [4] = test: Increase in GABA release in mouse cortical brain slice at 20 ug/mL after 30 seconds; assay type: functional, tissue-based; procedure, shortened: as §1
Brain [5] = test: Increase in glutamic acid release in mouse cortical brain slice assessed per mg of protein at 20 ug/mL upto 180 seconds; assay type: functional; procedure, shortened: as §1
[6] = system: Mycobacterium tuberculosis; test: Antimycobacterial activity against Mycobacterium tuberculosis by microplate blue alamar assay; assay type: functional
Procedure, shortened: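 Modified microplate Alamar Blue assay (MABA) against M. tuberculosis. Pure compounds tested over 100.00 to 3.13 µg/mL. Activity recorded as the minimal inhibitory concentration (MIC).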

| SMILES | Activity (Brain [1]) | Emax (Aorta [2]) [%] | IC50 (Aorta [2]) [nM] | Activity (Aorta [3]) | Activity (Brain [4]) | Activity (Brain [5]) [pmol] | MIC [6] [µg/mL] |
| --- | --- | --- | --- | --- | --- | --- | --- |
| CCCCCC1CCCCCCCCCC(=O)O[C@@H]2[C@@H](O[C@@H]3O[C@@H](C)[C@H](OC(=O)CCCCCCCCC[C@@H](CCCCC)O[C@@H]4O[C@H](C)[C@@H](O)[C@H](O)[C@H]4O[C@@H]4O[C@H](CO)[C@@H](O)[C@H](O)[C@H]4O[C@@H]4O[C@@H](C)[C@H](O[C@@H]5O[C@H](C)[C@@H](OC(=O)C(C)CC)[C@H](O)[C@H]5O)C(O)C4OC(=O)C(C)C(C)O)[C@@H](O)[C@@H]3O)[C@H](C)O[C@@H](O[C@H]3[C@H](O[C@H]4[C@H](O1)O[C@H](C)[C@@H](O)[C@@H]4O)O[C@H](COC(=O)C(C)C(C)O)[C@@H](O)[C@@H]3O)[C@@H]2OC(=O)C(C)C(C)O (stereo partly drawn) [TYRIANTHIN A] | Active | 81.8 | 240 | inactive | Active | 100 | 100 (≈ 47.7 µM) |
| CCCCCC1CCCCCCCCCC(=O)O[C@@H]2[C@@H](O[C@@H]3O[C@@H](C)[C@H](OC(=O)CCCCCCCCC[C@@H](CCCCC)O[C@@H]4O[C@H](C)[C@@H](O)[C@H](O)[C@H]4O[C@@H]4O[C@H](CO)[C@@H](O)[C@H](O)[C@H]4O[C@@H]4O[C@@H](C)[C@H](O[C@@H]5O[C@H](C)[C@@H](O)[C@H](O)[C@H]5O)C(O)C4OC(=O)CCC)[C@@H](O)[C@@H]3O)[C@H](C)O[C@@H](O[C@H]3[C@H](O[C@H]4[C@H](O1)O[C@H](C)[C@@H](O)[C@@H]4O)O[C@H](COC(=O)C(C)C(C)O)[C@@H](O)[C@@H]3O)[C@@H]2OC(=O)C(C)C(C)O (stereo partly drawn) [TYRIANTHIN B] | inactive | – | 140 | inactive | Active | 180 | 100 (≈ 50.5 µM) |
